From ChEMBL document CHEMBL1140478, “Preparation and antitubercular activities of alkylated amino alcohols and their glycosylated derivatives” (Bioorg Med Chem, 2007) come the findings set out here.

Molecules are shown by their SMILES.

The test system of data set [1] is Mycobacterium tuberculosis. Put plainly: Antimycobacterial activity against Mycobacterium tuberculosis H37Rv by microplate alamar blue assay. The data set is classed as functional. The method in brief:
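M. tuberculosis H37Rv (ATCC 27294) exposed to decreasing compound concentrations in Middlebrook 7H9 medium. Growth read by Microplate Alamar Blue Assay. MIC taken as the lowest concentration that […]. Values are means of three separate experiments. Rifampicin at 1.0 µg/mL served as internal control.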
For orientation: The colour change of resazurin is a common sign of viable cells or microbes.

Data set [2] is described as follows: Cell proliferation of mouse […] cells at 0.5 ug/mL by MTT assay. The data set is classed as ADME, cell-based, J774.A1. The following applies: J774A.1 cells, read-out: Activity. The method in brief:
(§1)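 Supernatants removed, cells given supplemented RPMI plus MTT (5 mg/mL) for 4 h at 37 °C, 5% CO2. Reaction stopped with acidic isopropanol (HCl), 10 min at room temperature, OD read at 570 nm. Proliferation and cytotoxicity calculated by formulae.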

The subject of data set [3] is J774.A1. Briefly: Cytotoxicity against mouse […] cells at 0.5 ug/mL by MTT assay. The data set is classed as cell-based. In a few lines: as §1
The nature of data set [4]: Cell proliferation of mouse […] cells at 0.05 ug/mL by MTT assay. The data set is classed as ADME, cell-based, J774.A1. The note with it: J774A.1 cells, read-out: Activity. The method in brief: as §1
(Tetrazolium dyes change colour on reduction, which living cells bring about.)

Data set [5] relates to J774.A1. Briefly: Cytotoxicity against mouse […] cells at 0.05 ug/mL by MTT assay. The data set is classed as cell-based. In a few lines:
as §1

A short description of data set [6]: Cell proliferation of mouse […] cells at 0.005 ug/mL by MTT assay. In kind it is ADME, cell-based, J774.A1. The note with it: J774A.1 cells, read-out: Activity. In a few lines: as §1
The test system of data set [7] is J774.A1. Put plainly: Cytotoxicity against mouse […] cells at 0.005 ug/mL by MTT assay. The data set is classed as cell-based. In a few lines:
as §1

In data set [1], `CCCCCCCCCCCCNCCO` displayed an MIC of 27 µM. In data set [2], the viability at 0.5 ug/mL was 90.9%. Also, the Activity came out at 21.3% in the data set on J774.A1 [3], 8.4% in the data set with J774.A1 [5] and 12.1% with J774.A1 [7]. Further, the viability at 0.05 ug/mL in data set [4] amounted to 77.6%. Besides, in data set [6], the viability at 0.005 ug/mL turned out to be 92.7%.
In data set [1], `CCCCCCCCCCC(O)CN` (stereo unspecified) returned an MIC of 15 µM. The viability at 0.5 ug/mL in data set [2] is 96.4%. The figures for the Activity in the data set on J774.A1 [3], in the data set with J774.A1 [5] and in the data set with J774.A1 [7] were 31.1%, “Not Active” and “Not Active”, respectively. Besides, in data set [4], the viability at 0.05 ug/mL worked out at 112%. Besides, the viability at 0.005 ug/mL in data set [6] was determined as 110%.
In turn, `CCCCCCCCCCCCCCN(CCO)C[C@H]1O[C@@H]2OC(C)(C)O[C@@H]2[C@H]2OC(C)(C)O[C@H]21` yielded a minimal inhibitory concentration (MIC) in data set [1] of 12 µM. Besides, the viability at 0.5 ug/mL in data set [2] is 118%. The Activity result in the data set with J774.A1 [3], in the data set on J774.A1 [5] and in the data set on J774.A1 [7] was “Not Active” in each case. In data set [4], the viability at 0.05 ug/mL was determined as 135%. Further, the viability at 0.005 ug/mL in data set [6] was 113%.
In data set [1], `CCCCCCCCCCCCCCCCN(CCO)C[C@H]1O[C@@H]2OC(C)(C)O[C@@H]2[C@H]2OC(C)(C)O[C@H]21` displayed an MIC of 11 µM. Moreover, in data set [2], the viability at 0.5 ug/mL was 149%. The Activity in the data set on J774.A1 [3] is 17.4%; in the data set with J774.A1 [5], 16.3%; in the data set on J774.A1 [7] it was 10.6%. In addition, the viability at 0.005 ug/mL in data set [6] was found to be 104%.
In turn, `CCCCCCCCCCC(O)CNC[C@H]1O[C@@H]2OC(C)(C)O[C@@H]2[C@H]2OC(C)(C)O[C@H]21` (stereo partly specified) had an MIC in data set [1] of 28 µM.
As for `CCCCCCCCNCCO`, inhibition of growth in data set [1] (MIC) required 578 µM.
Still for that read-out and setting: for `CCCCCCCCCCNCCO` the value was 248 µM; for `CCCCCCCCCCCCCCCCNCCO`, 46 µM; for `CCCCC(CC)CNCCO` (stereo unspecified), more than 578 µM.
For the compound `CCCCCCCCCCCCN(CCO)C[C@H]1O[C@@H]2OC(C)(C)O[C@@H]2[C@H]2OC(C)(C)O[C@H]21`, the MIC in data set [1] was found to be 6 µM. Besides, the viability at 0.5 ug/mL in data set [2] is 96.6%. Also, the Activity entry in the data set on J774.A1 [3], with J774.A1 [5] and with J774.A1 [7] was “Not Active” throughout. Besides, the viability at 0.05 ug/mL in data set [4] was found to be 98.9%. For the same compound, the viability at 0.005 ug/mL in data set [6] was found to be 98.3%.
In data set [1], `CCCCC(CC)CN(CCO)C[C@H]1O[C@@H]2OC(C)(C)O[C@@H]2[C@H]2OC(C)(C)O[C@H]21` (stereo partly specified) showed an MIC of more than 240 µM.
In turn, `CCCCCCCCCCN(CCO)C[C@H]1O[C@@H]2OC(C)(C)O[C@@H]2[C@H]2OC(C)(C)O[C@H]21` displayed an MIC in data set [1] of 225 µM.
For the compound `CCCCCCCCN(CCO)C[C@H]1O[C@@H]2OC(C)(C)O[C@@H]2[C@H]2OC(C)(C)O[C@H]21`, in data set [1], the MIC is 241 µM.
`CC[C@@H](CO)NCCN[C@@H](CC)CO` [ETHAMBUTOL] showed an MIC in data set [1] of 3.25 µg/mL.
Take `NNC(=O)c1ccncc1` [ISONIAZID]: the MIC in data set [1] came out at 0.2 µg/mL.
Compound `CCCCCCCCCCCCCCNCCO` [MYRALACT] returned a minimum inhibitory concentration (MIC) in data set [1] of 51 µM.
Still for that read-out and setting: to `CO[C@H]1/C=C/O[C@@]2(C)Oc3c(C)c(O)c4c(O)c(c(/C=N/N5CCN(C)CC5)c(O)c4c3C2=O)NC(=O)/C(C)=C\C=C\[C@H](C)[C@H](O)[C@@H](C)[C@@H](O)[C@@H](C)[C@H](OC(C)=O)[C@@H]1C` [RIFAMPIN] belongs 1 µg/mL.

The term MIC denotes the least concentration at which growth counts as inhibited. Lower therefore signals greater potency.
